Test results published in PMC4112157 (Bioorganic & medicinal chemistry, 2014).
“Also recorded” adds a separate entry of the source. Read-outs that look alike come from different tables or passages of the source.

Legend:
s15-LOX-1 = target: T1, s15-LOX-1 (Glycine max, UniProt P08170); experiment: Lipoxygenase UV-Vis-based IC50 assay, s15-LOX-1; format: biochemical, soybean
T1 sequence (P08170 1-839): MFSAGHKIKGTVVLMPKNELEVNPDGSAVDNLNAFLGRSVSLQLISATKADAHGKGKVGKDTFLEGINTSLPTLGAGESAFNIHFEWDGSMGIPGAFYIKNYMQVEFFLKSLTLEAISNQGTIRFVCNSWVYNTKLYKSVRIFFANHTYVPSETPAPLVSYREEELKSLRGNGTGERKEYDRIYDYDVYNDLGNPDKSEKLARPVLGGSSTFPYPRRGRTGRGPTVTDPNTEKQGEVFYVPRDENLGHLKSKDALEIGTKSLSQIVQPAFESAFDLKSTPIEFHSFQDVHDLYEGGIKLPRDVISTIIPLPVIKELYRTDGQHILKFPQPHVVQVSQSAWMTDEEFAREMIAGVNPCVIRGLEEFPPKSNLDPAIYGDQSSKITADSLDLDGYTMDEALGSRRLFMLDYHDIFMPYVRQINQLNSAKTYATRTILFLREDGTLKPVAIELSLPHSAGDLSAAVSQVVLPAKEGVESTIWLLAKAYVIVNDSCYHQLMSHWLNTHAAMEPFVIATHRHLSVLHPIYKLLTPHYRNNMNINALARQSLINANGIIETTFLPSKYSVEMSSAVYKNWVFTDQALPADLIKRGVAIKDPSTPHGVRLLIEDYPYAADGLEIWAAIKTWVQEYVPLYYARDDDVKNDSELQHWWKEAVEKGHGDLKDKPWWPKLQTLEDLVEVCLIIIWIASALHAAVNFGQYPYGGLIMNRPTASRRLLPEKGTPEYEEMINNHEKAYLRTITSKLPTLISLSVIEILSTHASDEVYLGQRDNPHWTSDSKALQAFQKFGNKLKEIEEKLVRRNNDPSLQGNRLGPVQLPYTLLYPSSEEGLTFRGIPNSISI

h15-LOX-1 [1] = target: T2, h15-LOX-1 (Homo sapiens, UniProt P16050); experiment: Incubation activity assay; format: biochemical; conditions: time incubation experiments
T2 sequence (P16050 1-662): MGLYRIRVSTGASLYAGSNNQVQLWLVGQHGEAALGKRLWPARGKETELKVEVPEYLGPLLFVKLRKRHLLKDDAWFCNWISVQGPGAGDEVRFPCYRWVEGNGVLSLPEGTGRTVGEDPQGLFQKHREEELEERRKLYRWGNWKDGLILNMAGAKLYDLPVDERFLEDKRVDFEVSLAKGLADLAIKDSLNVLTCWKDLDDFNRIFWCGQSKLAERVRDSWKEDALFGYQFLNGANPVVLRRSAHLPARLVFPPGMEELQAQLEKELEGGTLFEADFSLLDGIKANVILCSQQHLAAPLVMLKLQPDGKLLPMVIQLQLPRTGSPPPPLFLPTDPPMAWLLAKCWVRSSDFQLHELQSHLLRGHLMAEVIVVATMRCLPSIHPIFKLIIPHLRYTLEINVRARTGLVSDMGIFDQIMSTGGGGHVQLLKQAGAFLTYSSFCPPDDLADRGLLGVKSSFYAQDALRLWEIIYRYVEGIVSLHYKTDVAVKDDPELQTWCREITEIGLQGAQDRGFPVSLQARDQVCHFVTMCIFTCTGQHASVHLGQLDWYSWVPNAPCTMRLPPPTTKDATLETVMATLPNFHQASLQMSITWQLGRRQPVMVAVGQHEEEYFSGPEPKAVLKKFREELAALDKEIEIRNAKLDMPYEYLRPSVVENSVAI

h5-LOX = target: T3, h5-LOX (Homo sapiens, UniProt P09917); experiment: Oxo-lipid substrate activity, h5-LOX; format: biochemical; conditions: IC50 assay conditions, 10 μM oxo-lipid, UV-Vis 234/280 nm, LC-MS
T3 sequence (P09917 1-674): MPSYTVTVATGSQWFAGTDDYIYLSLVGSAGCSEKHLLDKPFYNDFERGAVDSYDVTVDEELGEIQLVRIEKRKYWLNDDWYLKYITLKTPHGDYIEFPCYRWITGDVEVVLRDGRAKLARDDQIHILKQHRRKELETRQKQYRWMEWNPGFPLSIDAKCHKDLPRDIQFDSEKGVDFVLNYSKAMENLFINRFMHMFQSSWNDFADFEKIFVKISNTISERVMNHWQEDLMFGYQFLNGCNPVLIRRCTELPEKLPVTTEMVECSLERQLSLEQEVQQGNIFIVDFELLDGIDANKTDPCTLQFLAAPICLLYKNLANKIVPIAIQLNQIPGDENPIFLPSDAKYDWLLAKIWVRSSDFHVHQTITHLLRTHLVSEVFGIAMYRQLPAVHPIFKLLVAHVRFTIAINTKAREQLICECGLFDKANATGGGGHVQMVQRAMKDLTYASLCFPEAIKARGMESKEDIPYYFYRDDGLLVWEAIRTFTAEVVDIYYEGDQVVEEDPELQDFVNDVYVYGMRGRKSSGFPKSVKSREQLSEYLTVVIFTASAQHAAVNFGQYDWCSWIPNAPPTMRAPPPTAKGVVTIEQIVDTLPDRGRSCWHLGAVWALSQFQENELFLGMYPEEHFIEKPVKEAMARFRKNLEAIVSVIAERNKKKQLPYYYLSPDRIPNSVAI

h15-LOX-1 [2] = target: T2, h15-LOX-1; experiment: Oxo-lipid substrate activity, h15-LOX-1; format: biochemical
cytosolic calcium levels = conditions: cited from earlier work
LOX isozymes = experiment: Lipoxygenase UV-Vis-based IC50 assay, summary over LOX isozymes; format: biochemical
h12-LOX [3] = target: T4, h12-LOX (Homo sapiens, UniProt P18054); experiment: Steady-state inhibition kinetics, h12-LOX; format: biochemical; conditions: for Ki: 0.4–10 μM AA, 25 mM HEPES pH 8.0, 0.01% Triton X-100, Dixon plot and replot
T4 sequence (P18054 1-663): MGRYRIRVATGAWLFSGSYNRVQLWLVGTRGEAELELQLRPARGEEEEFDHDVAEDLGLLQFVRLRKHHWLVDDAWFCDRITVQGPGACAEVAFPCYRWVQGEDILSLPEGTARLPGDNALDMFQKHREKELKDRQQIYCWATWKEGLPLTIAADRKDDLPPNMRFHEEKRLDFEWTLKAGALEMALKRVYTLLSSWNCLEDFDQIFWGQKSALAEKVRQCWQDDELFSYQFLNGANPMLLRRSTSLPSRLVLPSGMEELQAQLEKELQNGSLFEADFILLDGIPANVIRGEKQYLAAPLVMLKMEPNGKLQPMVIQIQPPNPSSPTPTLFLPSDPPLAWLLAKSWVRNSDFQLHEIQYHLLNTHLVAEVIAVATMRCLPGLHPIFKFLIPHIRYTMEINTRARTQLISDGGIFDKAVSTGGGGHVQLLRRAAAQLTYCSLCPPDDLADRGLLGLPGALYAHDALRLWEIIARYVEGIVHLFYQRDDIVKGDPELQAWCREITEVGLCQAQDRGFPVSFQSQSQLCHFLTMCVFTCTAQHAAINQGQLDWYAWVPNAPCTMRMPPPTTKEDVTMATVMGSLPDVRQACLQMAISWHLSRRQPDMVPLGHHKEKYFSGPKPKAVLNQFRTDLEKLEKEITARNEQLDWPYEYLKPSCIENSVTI
Outline: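 Enzyme added to start the reaction in a stirred cuvette containing 0.4–10 μM arachidonic acid, 25 mM HEPES (pH 8.0) and 0.01% Triton X-100. 12-HpETE formation followed at 234 nm (ε = 25,000 M−1cm−1) across substrate and inhibitor concentrations, with Dixon series at 0.6, 1, 3 and 9 μM AA. Dixon plot and slope-vs-[inhibitor] replot give Kic (dissociation from enzyme) and Kiu (from enzyme–substrate complex).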

h12-LOX [4] = target: T4, h12-LOX; experiment: Oxo-lipid substrate activity, h12-LOX; format: biochemical
[5] = IC50 assay conditions, 10 μM oxo-lipid, UV-Vis 234/280 nm
[6] = IC50 assay conditions, 10 μM oxo-lipid, UV-Vis 234/280 nm, LC-MS
[7] = incubation conditions, 10 μM, on ice 15 minutes, HPLC and LC-MS

In the case of `CCCCC/C=C\CC(=O)/C=C/C=C\C/C=C\CCCC(=O)O` [12-oxo-ETE, 12-oxo-5,8,10,14-(Z,Z,E,Z)-eicosatetraenoic acid], the IC50 (s15-LOX-1) is reported as greater than 100 µM, the “mode of inhibition (time dependence)” value (h15-LOX-1 [1]) is reported as “irreversible inhibition” and the substrate activity (h5-LOX) is reported as “no change of absorbance at 234 nm or 280 nm”. For the same compound, the substrate activity (h15-LOX-1 [2]; [5]) was “no change of absorbance at 234 nm or 280 nm”, the “concentration with calcium effects (as low as)” value (cytosolic calcium levels) was 10 nM and the “concentration with effects on cytosolic calcium levels” value (cytosolic calcium levels) was 10 µM.

Compound `CCCCCC(=O)/C=C/C=C\C/C=C\C/C=C\CCCC(=O)O` [15-oxo-ETE, 15-oxo-5,8,11,13-(Z,Z,Z,E)-eicosatetraenoic acid] has an IC50 (LOX isozymes; read-out: IC50 against the other LOX isozymes, LOX isozymes other than h12-LOX) greater than 25 µM, a Ki (h12-LOX [3]; Kic) of 87 ± 8 nM and a Ki (h12-LOX [3]; Kiu) of 2100 ± 800 nM. The “mode of inhibition (steady state)” value (h12-LOX [3]; steady state inhibition kinetics) was “mixed inhibitor; also recorded: mixed inhibition”, the substrate activity (h5-LOX) was “multiple oxidation products were formed” and the substrate activity (h12-LOX [4]; [6]) was “not a substrate”. For the same compound, the substrate activity (h12-LOX [4]; [7]) was “not a substrate” and the substrate activity (h15-LOX-1 [2]; [7]) was “not a substrate”.

Work on `CCCCCC(=O)/C=C/C=C\CCCCCCCC(=O)O` [13-oxo-ODE, 13-oxo-9,11-(Z,E)-octadecadienoic acid] yielded an IC50 (s15-LOX-1) greater than 100 µM and an IC50 (LOX isozymes; read-out: IC50 for all LOXs, all LOXs studied) greater than 100 µM.

In the case of `CCCCC/C=C\C/C=C\C/C=C\C=C\C(=O)CCCC(=O)O` [5-oxo-ETE, 5-oxo-6,8,11,14-(E,Z,Z,Z)-eicosatetraenoic acid], the IC50 (s15-LOX-1) is reported as greater than 100 µM, the substrate activity (h5-LOX) is reported as “no change of absorbance at 234 nm or 280 nm” and the substrate activity (h12-LOX [4]; [6]) is reported as “no change of absorbance at 234 nm or 280 nm”. The substrate activity (h15-LOX-1 [2]; [5]) was “no change of absorbance at 234 nm or 280 nm”.
